Experimental data reported in ChEMBL document CHEMBL1133466, “Synthesis and antimalarial activity of sixteen dispiro-1,2,4, 5-tetraoxanes: alkyl-substituted 7,8,15,16-tetraoxadispiro[5.2.5. 2]hexadecanes” (J Med Chem, 2000).

Tests used:
[1] = test system: Mus musculus; test: Evaluated for the percentage of subcutaneously to Plasmodium berghei infected mice on days 3, 4, and 5 post infection.; type: functional
How it was run: (§1)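 Modified Thompson test. Five-week-old CD-1 mice infected ip on day 0 with drug-sensitive P. berghei KBG 173 trophozoites from a donor mouse at 60% parasitemia. Groups of five or seven mice dosed sc b.i.d. on days 3, 4 and 5 at 64 mg/kg/day. Parasitemia read on Giemsa-stained blood films on day 6, then weekly to day 60. Survival followed; mice alive and blood-film negative at day 60 counted as cured.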

[2] = test system: Plasmodium falciparum; test: Antimalarial activity against chloroquine-sensitive Plasmodium falciparum D6; type: functional, organism-based
[3] = test system: Plasmodium falciparum; test: Antimalarial activity against chloroquine-resistant Plasmodium falciparum W2; type: functional, organism-based
[4] = Evaluated for the neurotoxicity against NB2a Neuroblastoma cells.; type: functional, cell-based, Mus musculus
How it was run: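 Neurite outgrowth assay in NB2a neuroblastoma cells grown in high-glucose DMEM with 5% horse serum and 5% fetal calf serum, 37 °C, 5% CO2. Cells plated at 15 000 cells/mL. After 24 h, switched to serum-free medium with 0.5 mM dibutyryl cAMP plus drug at 10 and 0.1 µM for a further 24 h. Cells fixed in formaldehyde and stained with Coomassie. Average neurite length per cell measured by image analysis over 10 fields of about 20 cells; IC50 reported.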

[5] = test system: Mus musculus; test: Evaluated for the survival of the mice when 64 mg/kg/day was administered subcutaneously to Plasmodium berghei infected mice on days 3, 4, and 5 post infection;1/9, 2/10, 1/18, 1/19; type: functional, organism-based; how it was run: as §1
[6] = test system: Mus musculus; test: Evaluated for the survival of the mice when 128 mg/kg/day was administered orally to Plasmodium berghei infected mice on days 3, 4, and 5 post infection; 1/15; 1/17; 1/18; 2/C(C=Survival beyond 60 days); type: functional, organism-based
How it was run: as §1, with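 “po” for “sc”, “128” for “64”, “Giemsa” for “Parasitemia read on Giemsa-stained”, “films taken” for “films”, “Day of death recorded;” for “Survival followed;”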

[7] = test system: Mus musculus; test: Evaluated for the survival of the mice when 128 mg/kg/day was administered orally to Plasmodium berghei infected mice on days 3, 4, and 5 post infection;1/9 1/26 3/C(C=survival beyond 60 days); type: functional, organism-based
How it was run: as §1, with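 “po” for “sc”, “128” for “64”, “Giemsa” for “Parasitemia read on Giemsa-stained”, “films taken” for “films”, “Day of death recorded;” for “Survival followed;”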

[8] = test system: Mus musculus; test: Evaluated for the survival of the mice when 64 mg/kg/day was administered subcutaneously to Plasmodium berghei infected mice on days 3, 4, and 5 post infection;1/8, 1/9, 1/10, 1/12, 1/15; type: functional, organism-based; how it was run: as §1
[9] = test system: Mus musculus; test: Evaluated for the survival of the mice when 64 mg/kg/day was administered subcutaneously to Plasmodium berghei infected mice on days 3, 4, and 5 post infection;1/8, 2/9, 1/10, 1/13; type: functional, organism-based; how it was run: as §1
[10] = test system: Mus musculus; test: Evaluated for the survival of the mice when 128 mg/kg/day was administered orally to Plasmodium berghei infected mice on days 3, 4, and 5 post infection.1/8, 2/16, 1/32, 3/C(C=survival beyond 60 days); type: functional, organism-based
How it was run: as §1, with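 “po” for “sc”, “128” for “64”, “Giemsa” for “Parasitemia read on Giemsa-stained”, “films taken” for “films”, “Day of death recorded;” for “Survival followed;”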

[11] = test system: Mus musculus; test: Evaluated for the survival of the mice when 128 mg/kg/day was administered orally to Plasmodium berghei infected mice on days 3, 4, and 5 post infection; 5/C(C=survival beyond 60 days); type: functional, organism-based
How it was run: as §1, with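 “po” for “sc”, “128” for “64”, “Giemsa” for “Parasitemia read on Giemsa-stained”, “films taken” for “films”, “Day of death recorded;” for “Survival followed;”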

[12] = test system: Mus musculus; test: Evaluated for the survival of the mice when 64 mg/kg/day was administered subcutaneously to Plasmodium berghei infected mice on days 3, 4, and 5 post infection; 7/C(C=survival beyond 60 days); type: functional, organism-based; how it was run: as §1

CC1CCC2(CC1)OOC1(CCC(C)CC1)OO2 (stereo unspecified)
Parasitemia [1]: 22% | IC50 [2]: 23 nM | IC50 [3]: 21 nM | IC50 [4]: 1.1 nM

CC1CCC2(CC1C)OOC1(CCC(C)C(C)C1)OO2 (stereo unspecified)
No. of mice dead/day died [5]: Survival beyond 60 days | Parasitemia [1]: 14% | IC50 [2]: 12 nM | IC50 [3]: 10 nM | No. of mice dead/day died [6]: Survival beyond 60 days | IC50 [4]: 4.4 nM

CC1CC(C)(C)CCC12OOC1(CCC(C)(C)CC1C)OO2 (stereo unspecified)
IC50 [2]: > 1000 nM | IC50 [3]: > 1000 nM | IC50 [4]: 1.4 nM

CC1CCCC2(OOC3(CCCC(C)C3C)OO2)C1C (stereo unspecified)
Parasitemia [1]: 3% | IC50 [2]: 50 nM | IC50 [3]: 43 nM

CC1CCC(C)C2(C1)OOC1(CC(C)CCC1C)OO2 (stereo unspecified)
No. of mice dead/day died [7]: survival beyond 60 days | No. of mice dead/day died [8]: survival beyond 60 days | Parasitemia [1]: 13% | IC50 [2]: 15 nM | IC50 [3]: 19 nM | IC50 [4]: 17 nM

C[C@@H]1CCCCC12OOC1(CCCC[C@@H]1C)OO2 (stereo partly specified) [WR-148999]
Parasitemia [1]: 11% | IC50 [2]: 55 nM | IC50 [3]: 32 nM | IC50 [4]: 8.4 nM

CC1CCC(C(C)C)C2(C1)OOC1(CC(C)CCC1C(C)C)OO2 (stereo unspecified)
No. of mice dead/day died [9]: survival beyond 60 days | No. of mice dead/day died [10]: survival beyond 60 days | Parasitemia [1]: 7% | IC50 [2]: 47 nM | IC50 [3]: 37 nM | IC50 [4]: 37 nM

CCO[C@H]1O[C@@H]2O[C@@]3(C)CC[C@H]4[C@H](C)CC[C@@H]([C@H]1C)[C@@]24OO3 [ARTEMOTIL]
Parasitemia [1]: 0% | IC50 [2]: 2.7 nM | No. of mice dead/day died [11]: survival beyond 60 days | No. of mice dead/day died [12]: survival beyond 60 days | IC50 [3]: 1.4 nM

CO[C@H]1O[C@@H]2O[C@@]3(C)CC[C@H]4[C@H](C)CC[C@@H]([C@H]1C)[C@@]24OO3 [ARTEMETHER]
IC50 [4]: 351 nM

CC1(C)CCC2(CC1)OOC1(CCC(C)(C)CC1)OO2
IC50 [2]: > 1000 nM | IC50 [3]: > 1000 nM | IC50 [4]: 2 nM

CC1CCC2(OOC3(CCC(C)CC3C)OO2)C(C)C1 (stereo unspecified)
IC50 [2]: 110 nM | IC50 [3]: 49 nM | IC50 [4]: > 1 nM

CCC[C@@H]1CCCCC12OOC1(CCCC[C@@H]1CCC)OO2 (stereo partly specified)
IC50 [2]: 84 nM | IC50 [3]: 39 nM

CC(C)(C)C1CCC2(CC1)OOC1(CCC(C(C)(C)C)CC1)OO2 (stereo unspecified)
IC50 [2]: 200 nM | IC50 [3]: 100 nM | IC50 [4]: 2.8 nM

CC[C@@H]1CCCCC12OOC1(CCCC[C@@H]1CC)OO2 (stereo partly specified)
Parasitemia [1]: 28% | IC50 [2]: 23 nM | IC50 [3]: 19 nM | IC50 [4]: 9.3 nM

CC(C)(C)[C@H]1CCCCC12OOC1(CCCC[C@H]1C(C)(C)C)OO2 (stereo partly specified)
IC50 [2]: > 300 nM | IC50 [3]: 160 nM | IC50 [4]: 3.4 nM

CC1CC(C)CC2(C1)OOC1(CC(C)CC(C)C1)OO2 (stereo unspecified)
Parasitemia [1]: 82% | IC50 [2]: 30 nM | IC50 [3]: 15 nM | IC50 [4]: 6.7 nM

CC(C)C1CCC(C)C2(C1)OOC1(CC(C(C)C)CCC1C)OO2 (stereo unspecified)
IC50 [2]: 140 nM | IC50 [3]: 94 nM | IC50 [4]: 40 nM

CC1(C)CC(C)(C)CC2(C1)OOC1(CC(C)(C)CC(C)(C)C1)OO2
IC50 [2]: > 1000 nM | IC50 [3]: > 1000 nM | IC50 [4]: 3.6 nM

CC1CCCC2(C1)OOC1(CCCC(C)C1)OO2 (stereo unspecified)
IC50 [2]: 76 nM | IC50 [3]: 51 nM | IC50 [4]: 16 nM

C[C@@H]1CC[C@H]2[C@@H](C)C(=O)O[C@@H]3O[C@@]4(C)CC[C@@H]1[C@]32OO4 [ARTEMISININ]
IC50 [2]: 8.4 nM | IC50 [3]: 7.3 nM
